Laboratory results from ChEMBL document CHEMBL3272018, “Synthesis of aziridinylallylaminophosphine oxides and sulfides as potential adjuvant cancer chemotherapeutic agents” (J Med Chem, 1976).
Calls of active or inactive are those of the source. The calls are words filed in the database; no cut-off is given here.

How the values were obtained:
W256 [1] = experiment: Antitumor activity against cytoxan-resistant rat Walker 256 cells intramuscularly allografted in rat assessed as tumor growth inhibition at 0.5 mg/kg, qd administered for 5 days relative to control; type: functional; conditions: W256, im, 120 h, route intramuscular, read-out: TGI
Method in brief: (§1)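 Dosed once daily for 5 days. Response is tumor progression in treated (T) versus untreated control (C) animals, expressed as T/C percentage. Host weight change is reported as the average net weight change of the test group minus that of the controls, in grams.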

W256 [2] = experiment: Antitumor activity against cytoxan-resistant rat Walker 256 cells intramuscularly allografted in rat assessed as tumor growth inhibition at 0.25 mg/kg, qd administered for 5 days relative to control; type: functional; conditions: W256, im, 120 h, route intramuscular, read-out: TGI; method in brief: as §1
W256 [3] = experiment: Antitumor activity against cytoxan-resistant rat Walker 256 cells intramuscularly allografted in rat assessed as tumor growth inhibition at 0.12 mg/kg, qd administered for 5 days relative to control; type: functional; conditions: W256, im, 120 h, route intramuscular, read-out: TGI; method in brief: as §1
W256 [4] = experiment: Antitumor activity against rat Walker 256 cells intramuscularly allografted in rat assessed as survival rate at 0.5 mg/kg, qd administered for 5 days; type: functional, organism-based; parameters: dose 0.5 mg/kg
Method in brief: (§2)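 Rats bearing Walker 256 carcinoma as a solid tumor; lines 1-8 use a cytoxan-resistant Walker 256 subline. Dosed once daily for 5 days. Treated (T) and untreated control (C) groups are compared, and the response is given as T/C percentage, reflecting increase in survival time. Host weight change is the average weight change of the test group minus that of the controls, in grams.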

W256 [5] = experiment: Antitumor activity against rat Walker 256 cells intramuscularly allografted in rat assessed as survival rate at 0.25 mg/kg, qd administered for 5 days; type: functional, organism-based; parameters: dose 0.25 mg/kg; method in brief: as §2
W256 [6] = experiment: Antitumor activity against rat Walker 256 cells intramuscularly allografted in rat assessed as survival rate at 0.125 mg/kg, qd administered for 5 days; type: functional, organism-based; parameters: dose 0.125 mg/kg; method in brief: as §2
W256 [7] = experiment: Antitumor activity against rat Walker 256 cells intramuscularly allografted in rat assessed as survival rate at 0.062 mg/kg, qd administered for 5 days; type: functional, organism-based; parameters: dose 0.062 mg/kg; method in brief: as §2
W256 [8] = experiment: Antitumor activity against rat Walker 256 cells intramuscularly allografted in rat assessed as survival rate at 0.031 mg/kg, qd administered for 5 days; type: functional, organism-based; parameters: dose 0.031 mg/kg; method in brief: as §2
W256 [9] = experiment: Antitumor activity against cytoxan-resistant rat Walker 256 cells intramuscularly allografted in rat assessed as survival rate at 1 mg/kg, qd administered for 5 days; type: functional, organism-based; parameters: dose 1 mg/kg; method in brief: as §2
W256 [10] = experiment: Antitumor activity against cytoxan-resistant rat Walker 256 cells intramuscularly allografted in rat assessed as survival rate at 0.5 mg/kg, qd administered for 5 days; type: functional, organism-based; parameters: dose 0.5 mg/kg; method in brief: as §2
W256 [11] = experiment: Antitumor activity against cytoxan-resistant rat Walker 256 cells intramuscularly allografted in rat assessed as survival rate at 0.25 mg/kg, qd administered for 5 days; type: functional, organism-based; parameters: dose 0.25 mg/kg; method in brief: as §2
W256 [12] = experiment: Antitumor activity against cytoxan-resistant rat Walker 256 cells intramuscularly allografted in rat assessed as survival rate at 0.12 mg/kg, qd administered for 5 days; type: functional, organism-based; parameters: dose 0.12 mg/kg; method in brief: as §2
Rattus norvegicus [13] = species on record: Rattus norvegicus; experiment: Toxicity in Wistar-Furth rat assessed as decrease in mature spermatocytes measured for 24 hrs; type: organism-based; conditions: in vivo
Method in brief: (§3)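 Wistar-Furth rats were injected daily for 5 days at the antifertility-study doses of 1 or 5 mg/kg, depending on agent. Testes or ovaries were taken at sacrifice after 1, 3 or 24 h. Cryostat frozen sections were fixed in 95% alcohol for 10 min and stained with acridine orange (DNA green, RNA red). Results were compared with untreated controls.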

Rattus norvegicus [14] = species on record: Rattus norvegicus; experiment: Toxicity in Wistar-Furth rat assessed as effect on ovary measured for 24 hrs; type: organism-based, Female gonad; conditions: in vivo; method in brief: as §3
[15] = Therapeutic index, ratio of LD50 for rat allografted with cytoxan-resistant rat Walker 256 cells to ED10 for antitumor activity against rat Walker 256 cells allografted in rat; conditions: read-out: TI
Method in brief: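 Therapeutic index is LD50/ED10 in cytoxan-resistant Walker 256 solid tumour in rats. ED10 is the dose giving a 10% reduction, extrapolated from dose-response data.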

[16] = Toxicity in rat allografted with rat Walker 256 cells intramuscularly; type: organism-based
W256 [17] = experiment: Antitumor activity against rat Walker 256 cells intramuscularly allografted in rat assessed as tumor growth inhibition; type: functional; conditions: W256, im; method in brief: as §1
[18] = Therapeutic index, ratio of LD50 for rat allografted with rat Walker 256 cells to ED10 for antitumor activity against rat Walker 256 cells intramuscularly allografted in rat; type: cell-based; conditions: read-out: TI
Method in brief: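 Therapeutic index is LD50/ED10 in the Walker 256 solid tumour system. ED10 is the dose giving a 10% tumour weight reduction, with values extrapolated from dose-response data.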

Musca domestica [19] = experiment: Toxicity in male house fly assessed as lowest dose required to cause complete sterility administered in sugar; type: organism-based; conditions: in vivo, po
Musca domestica [20] = experiment: Toxicity in male house fly assessed as lowest dose required to cause complete sterility administered in food; type: organism-based; conditions: in vivo, po
Rattus norvegicus [21] = species on record: Rattus norvegicus; experiment: Toxicity in Wistar-Furth rat assessed as decrease in secondary spermatocytes measured for 24 hrs; type: organism-based; conditions: in vivo; method in brief: as §3

## C=CCN(CC=C)P(=O)(N1CC1)N1CC1
W256 [1]
  inhibition in vivo at 0.5 mg/kg: 58%
W256 [2]
  inhibition in vivo at 0.25 mg/kg: 60%
W256 [3]
  inhibition in vivo at 0.12 mg/kg: 98%
W256 [4]
  Activity: Active
W256 [5]
  Activity: Active
W256 [6]
  Activity: Active
W256 [7]
  Activity: Active
W256 [8]
  Activity: Active
W256 [9]
  Activity: Active
W256 [10]
  Activity: Active
W256 [11]
  Activity: Active
W256 [12]
  Activity: Active
Rattus norvegicus [13]
  Activity: Non-toxic
Rattus norvegicus [14]
  Activity: Non-toxic
[15]
  selectivity ratio: 2.5
[16]
  LD50: 5 mg/kg
W256 [17]
  ED10: 0.5 mg/kg
[18]
  selectivity ratio: 10
Musca domestica [19]
  Activity: 0.05%
Musca domestica [20]
  Activity: 0.1%
Rattus norvegicus [21]
  Activity: Toxic
